In ChEMBL document CHEMBL4359826, “Preparation of bivalent agonists for targeting the mu opioid and cannabinoid receptors” (Eur J Med Chem, 2019):
Activity calls are given as the source filed them. The rule behind the calls is not given here.

How the values were obtained:
Cannabinoid receptor [1] = target: T1, Cannabinoid receptor (Rattus norvegicus, UniProt Q9QZN9+P20272); test: Displacement of [3H]JWH-018 from CB1R/CB2R in Wistar rat brain membranes after 60 mins by liquid scintillation analysis; type: cell membranes
[2] = target: Kappa-type opioid receptor (Cavia porcellus, UniProt P41144); type: cell membranes, Brain, Membranes
[3] = Agonist activity at MOR/CB1R/CB2R receptor in Wistar rat brain membranes after 60 mins by [35S]-GTPgammaS binding assay; type: cell membranes
Rattus norvegicus = species on record: Rattus norvegicus; conditions: Wistar, Brain, Membranes, at 10 µM
Mu-type opioid receptor = Mu-type opioid receptor (Rattus norvegicus, UniProt P33535); test: Displacement of [3H]DAMGO from MOR in Wistar rat brain membranes after 60 mins by liquid scintillation analysis; type: cell membranes
[4] = target: Delta-type opioid receptor (Rattus norvegicus, UniProt P33533); test: Displacement of [3H]Ile5,6-deltorphin-2 from DOR in Wistar rat brain membranes after 60 mins by liquid scintillation analysis; type: cell membranes
Cannabinoid receptor [5] = target: T1, Cannabinoid receptor; type: cell membranes, Wistar, Brain, Membranes
[6] = target: Cannabinoid receptor (Rattus norvegicus) (UniProt Q9QZN9+P20272); test: Displacement of [3H]JWH-018 from CB1R/CB2R in Wistar rat brain membranes at 10 uM after 60 mins by liquid scintillation analysis; type: cell membranes
How it was run: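 Whole rat brain membranes (cerebellum removed; 0.3–0.5 mg/mL protein) in 50 mM Tris-HCl pH 7.4 with 2.5 mM EGTA, 5 mM MgCl2 and 0.5 mg/mL fatty-acid-free BSA, 30 °C. Kinetics used 0.6 nM [3H]JWH-018: association over 0–90 min, dissociation started with 10 µM JWH-018 after 60 min. Saturation over 0.5–35 nM. Competitors at 10^-11–10^-5 M, 60 min. Nonspecific binding with 10 µM JWH-018. Filtration onto PEI-soaked GF/B filters; n≥3.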

Cannabinoid receptor (Rattus norvegicus), sequence (P20272 whole entry, looked up): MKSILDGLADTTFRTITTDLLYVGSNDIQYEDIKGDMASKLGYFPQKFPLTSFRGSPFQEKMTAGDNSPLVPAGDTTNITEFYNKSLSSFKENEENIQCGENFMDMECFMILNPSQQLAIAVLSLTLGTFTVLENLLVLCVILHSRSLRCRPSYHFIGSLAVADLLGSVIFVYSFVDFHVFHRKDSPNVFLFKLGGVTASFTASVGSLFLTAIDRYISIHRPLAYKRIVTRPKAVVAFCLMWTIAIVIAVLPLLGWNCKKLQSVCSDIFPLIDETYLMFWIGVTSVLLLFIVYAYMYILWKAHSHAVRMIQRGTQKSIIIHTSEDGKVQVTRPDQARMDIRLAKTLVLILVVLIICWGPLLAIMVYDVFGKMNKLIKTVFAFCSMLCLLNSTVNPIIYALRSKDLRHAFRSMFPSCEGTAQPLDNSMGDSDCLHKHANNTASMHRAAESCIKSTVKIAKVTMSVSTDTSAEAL
Cannabinoid receptor (Rattus norvegicus), sequence (Q9QZN9 whole entry, looked up): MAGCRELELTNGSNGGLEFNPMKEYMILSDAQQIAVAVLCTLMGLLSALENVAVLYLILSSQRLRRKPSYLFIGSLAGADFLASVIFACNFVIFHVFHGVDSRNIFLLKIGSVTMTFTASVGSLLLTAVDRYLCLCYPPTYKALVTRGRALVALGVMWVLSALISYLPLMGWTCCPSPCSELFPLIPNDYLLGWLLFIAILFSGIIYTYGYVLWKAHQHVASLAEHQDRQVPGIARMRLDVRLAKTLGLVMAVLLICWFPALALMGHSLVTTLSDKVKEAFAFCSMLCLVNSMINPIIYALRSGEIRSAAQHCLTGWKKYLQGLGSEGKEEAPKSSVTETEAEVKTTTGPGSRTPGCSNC
Mu-type opioid receptor, sequence (P33535 whole entry): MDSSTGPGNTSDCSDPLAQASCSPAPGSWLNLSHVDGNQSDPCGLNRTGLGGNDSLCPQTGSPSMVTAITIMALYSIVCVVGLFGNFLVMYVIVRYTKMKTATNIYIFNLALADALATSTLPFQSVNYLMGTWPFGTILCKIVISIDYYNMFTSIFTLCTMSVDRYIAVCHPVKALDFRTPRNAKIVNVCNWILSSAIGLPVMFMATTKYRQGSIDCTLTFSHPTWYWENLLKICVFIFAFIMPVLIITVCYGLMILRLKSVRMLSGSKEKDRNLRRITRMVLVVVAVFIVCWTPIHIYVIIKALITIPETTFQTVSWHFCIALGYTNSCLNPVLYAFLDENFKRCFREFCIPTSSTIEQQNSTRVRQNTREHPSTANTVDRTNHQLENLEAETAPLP
Kappa-type opioid receptor, sequence (P41144 whole entry): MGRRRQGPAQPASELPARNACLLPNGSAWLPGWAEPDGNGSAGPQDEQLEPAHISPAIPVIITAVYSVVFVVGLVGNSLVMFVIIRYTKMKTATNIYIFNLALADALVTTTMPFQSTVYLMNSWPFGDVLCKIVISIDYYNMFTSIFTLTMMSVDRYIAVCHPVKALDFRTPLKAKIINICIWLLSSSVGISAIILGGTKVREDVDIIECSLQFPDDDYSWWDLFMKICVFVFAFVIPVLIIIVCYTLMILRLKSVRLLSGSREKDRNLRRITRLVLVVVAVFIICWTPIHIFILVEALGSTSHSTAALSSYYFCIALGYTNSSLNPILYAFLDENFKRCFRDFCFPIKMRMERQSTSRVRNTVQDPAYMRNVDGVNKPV
Delta-type opioid receptor, sequence (P33533 whole entry): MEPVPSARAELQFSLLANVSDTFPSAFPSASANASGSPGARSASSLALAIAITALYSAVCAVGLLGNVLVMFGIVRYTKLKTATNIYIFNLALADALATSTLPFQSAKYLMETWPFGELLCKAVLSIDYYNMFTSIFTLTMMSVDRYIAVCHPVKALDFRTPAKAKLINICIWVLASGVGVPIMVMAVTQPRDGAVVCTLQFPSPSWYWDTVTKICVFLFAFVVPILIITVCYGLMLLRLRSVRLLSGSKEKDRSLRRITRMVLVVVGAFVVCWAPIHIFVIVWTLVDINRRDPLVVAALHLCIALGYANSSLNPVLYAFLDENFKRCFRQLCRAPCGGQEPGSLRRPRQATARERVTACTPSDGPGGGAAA

| Compound | Ki (Cannabinoid receptor [1]) | Ki [2] | EC50 [3] | Emax (Rattus norvegicus) | Ki (Mu-type opioid receptor) | Ki [4] | Ki (Cannabinoid receptor [5]) | Activity [6] |
| --- | --- | --- | --- | --- | --- | --- | --- | --- |
| CCCCCn1cc(C(=O)c2cccc3ccccc23)c2cc(Br)ccc21 | 0.059 µM |  |  |  |  |  |  |  |
| CC(C)C[C@H](NC(=O)[C@H](Cc1ccccc1)NC(=O)[C@H](CCCCN)NC(=O)[C@H](Cc1ccccc1)NC(=O)[C@H](CC(N)=O)NC(=O)[C@@H](NC(=O)[C@@H]1CCCN1)C(C)C)C(=O)N[C@@H](CO)C(=O)N[C@@H](Cc1cnc[nH]1)C(=O)O [HEMOPRESSIN] | 2.793 µM |  |  |  |  |  |  |  |
| COc1ccc2c3c1O[C@H]1/C(=N\OCC(=O)NCCN)CC[C@@]4(O)[C@@H](C2)N(C)CC[C@]314 |  | 0.471 µM | 0.45 µM | 113% | 0.017 µM | 0.533 µM |  |  |
| C[C@@H](NC(=O)[C@@H](N)Cc1ccc(O)cc1)C(=O)NCC(=O)N[C@@H](Cc1ccccc1)C(=O)NCCCCCn1cc(C(=O)c2cccc3ccccc23)c2ccccc21 | 1.013 µM | 0.231 µM | 1.8 µM | 110% | 0.05 µM | 0.214 µM | 0.823 µM |  |
| COc1ccc2c3c1O[C@H]1/C(=N\OCC(=O)NCCCCCCN)CC[C@@]4(O)[C@@H](C2)N(C)CC[C@]314 |  | 0.38 µM | 0.305 µM | 111% | 0.041 µM | 0.659 µM |  |  |
| C[C@@H](NC(=O)[C@@H](N)Cc1ccc(O)cc1)C(=O)NCC(=O)N[C@@H](Cc1ccccc1)C(=O)NCCCC(=O)NCCCCCn1cc(C(=O)c2cccc3ccccc23)c2ccccc21 | 0.928 µM | 0.05 µM | 0.06 µM | 125% | 0.02 µM | 0.092 µM | 1.042 µM |  |
| NC(=O)[C@H](Cc1ccccc1)NC(=O)[C@H](Cc1ccccc1)NC(=O)[C@@H]1CCCN1C(=O)[C@@H](N)Cc1ccc(O)cc1 |  |  |  |  |  |  |  | inactive |
| H-RVDPVNFKLLSH-OH | > 10 µM |  |  |  |  |  |  |  |
| NCCCCCn1cc(C(=O)c2cccc3ccccc23)c2ccccc21 | 0.19 µM |  |  | 102% |  |  | 0.269 µM |  |
| C=CCN1CC[C@]23c4c5ccc(O)c4O[C@H]2C(=O)CC[C@@]3(O)[C@H]1C5 |  |  |  |  |  |  |  | inactive |
| H-PVNFKFL-OH | > 10 µM |  |  |  |  |  |  |  |
| COc1ccc2c3c1O[C@H]1/C(=N\OCC(=O)O)CC[C@@]4(O)[C@@H](C2)N(C)CC[C@]314 |  | > 10 µM | 0.225 µM | 109% | 0.024 µM | 0.11 µM |  |  |
| CN1CC[C@]23c4c5ccc(O)c4O[C@H]2[C@@H](O)C=C[C@H]3[C@H]1C5 |  |  |  |  |  |  |  | inactive |
| NC(=O)[C@H](Cc1ccccc1)NC(=O)[C@H](Cc1c[nH]c2ccccc12)NC(=O)[C@@H]1CCCN1C(=O)[C@@H](N)Cc1ccc(O)cc1 |  |  |  |  |  |  |  | inactive |
| CC(=O)NCCCCCn1cc(C(=O)c2cccc3ccccc23)c2ccccc21 | 0.145 µM |  | 2.15 µM | 83% |  |  | 0.149 µM |  |
| COc1ccc2c3c1O[C@H]1/C(=N\OCC(=O)NCCCOCCOCCOCCCN)CC[C@@]4(O)[C@@H](C2)N(C)CC[C@]314 |  | 0.503 µM | 0.2 µM | 112% | 0.074 µM | 0.757 µM |  |  |
| O=C(O)CCCCCn1cc(C(=O)c2cccc3ccccc23)c2ccccc21 | 0.247 µM |  | 4.22 µM | 81% |  |  | 0.205 µM |  |
| C[C@@H](NC(=O)[C@@H](N)Cc1ccc(O)cc1)C(=O)NCC(=O)N[C@@H](Cc1ccccc1)C(=O)NCCC(=O)NCCCCCn1cc(C(=O)c2cccc3ccccc23)c2ccccc21 | 0.919 µM | 0.151 µM | 0.018 µM | 114% | 0.048 µM | 0.19 µM | 1.216 µM |  |
